This note sets out measurements from ChEMBL document CHEMBL1150415 (J Med Chem, 2008).

Active and inactive are the calls of the source. The rule behind the calls is not given here.

Usually bioavailability stands for dose-corrected exposure relative to a reference, in per cent. A word on the IC50: it is the concentration needed to halve the response being measured. In general, inhibition refers to the drop in the measured response relative to a control, in per cent. As usually defined, the ED50 is the dose that gives a 50% effect, or the effect in half of the subjects. One may read the inhibition in vivo as how much of the control response was suppressed.

Data set [1] can be described thus: Oral bioavailability in rat. As to conditions: in vivo. The class given is ADME, organism-based.
Data set [2] relates to Rattus norvegicus. As to the kind of experiment: Reduction in cartilage damage in Freund's adjuvant-induced arthritis Lewis rat model at 50 mg/kg, po for 11 days. The class given is functional, organism-based. On the set-up: dose 50 mg/kg. A digest of the protocol: (§1)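 Arthritis was induced in Lewis rats by intradermal complete Freund's adjuvant at the base of the tail. Oral treatment began on day 8, when mean clinical joint scores were 12, and continued for 11 days. Tarsal joints were taken at necropsy and lesions were scored histologically in blinded fashion.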

Data set [3] can be described thus: Inhibition of cytosolic phospholipase A2alpha.
Data set [4] can be described thus: Plasma concentration in adjuvant-induced arthritis Lewis rat model at 50 mg/kg, po after 16 hrs. Details: dose 50 mg/kg, route oral. The class given is ADME, organism-based.
For data set [5], the system named is MC9. As to the kind of experiment: Inhibition of LTB4 production in mouse MC9 cells. It is filed as functional, cell-based.
Data set [6] relates to Rattus norvegicus. As to the kind of experiment: Reduction in synovitis damage in Freund's adjuvant-induced arthritis Lewis rat model at 25 mg/kg, po for 11 days. It is filed as functional, organism-based. On the set-up: dose 25 mg/kg. A digest of the protocol: as §1
Data set [7] relates to Ovis aries. As to the kind of experiment: Effect on late asthmatic response in Ascaris Suum antigen-induced reversible airway bronchoconstriction sheep model assessed as reduction in lung resistance at 10 mg/kg, po bid administered 2 hrs before antigen challenge measured 5 to 8 hrs after challenge. It is filed as functional. On the set-up: scale not given: the % may be the effect or the level left.

Data set [8] concerns Blood. Briefly: Inhibition of PGF2alpha production in human whole blood at 0.15 uM. It is filed as functional. A digest of the protocol: (§2)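 Human whole blood stimulated with calcium ionophore A23187 at 30 µM. Several arachidonic acid metabolites (LTB4, PGE2, PGF2α, TXB2) and PAF production were quantified.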
Data set [9] in a line: Plasma concentration in adjuvant-induced arthritis Lewis rat model at 5 mg/kg, po after 16 hrs. On the set-up: dose 5 mg/kg, route oral. It is filed as ADME, organism-based.
Data set [10] in a line: Inhibition of cytosolic phospholipase A2alpha by GLU micelle assay. In short, it runs like this:
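Micellar assay with 7-hydroxycoumarinyl-γ-linolenate (GLU) substrate, presenting inhibitor and substrate to the enzyme in high-lipid micelles. Each run gives the mean of duplicate assays, and values come from at least two runs.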

Data set [11] relates to Blood. Briefly: Inhibition of LTB4 production in human whole blood at 0.15 uM. The class given is functional. A digest of the protocol: as §2
Data set [12] has as its target Prostaglandin G/H synthase 2, cyclooxygenase-2 (Homo sapiens) (UniProt P35354). Briefly: Inhibition of COX2-dependent PGE2 production in IL1B stimulated human A549 cells at 1 uM in presence of arachidonic acid.
Data set [13] has as its system Blood. Briefly: Inhibition of PGE2 production in human whole blood at 0.15 uM. The class given is functional. A digest of the protocol:
as §2

Data set [14] deals with MC9. Briefly: Inhibition of PGF2alpha production in mouse MC9 cells. It is filed as functional, cell-based.
Data set [15] deals with Mus musculus. Briefly: Plasma concentration in collagen-induced arthritis mouse model at 100 mg/kg, po twice daily after 12 to 14 hrs. Details: dose 100 mg/kg, route oral. Conditions: in vivo. It is filed as ADME, organism-based.
A short description of data set [16]: Plasma concentration in collagen-induced arthritis mouse model at 100 mg/kg, po twice daily after 3 hrs. It is filed as ADME, organism-based. Details: dose 100 mg/kg, route oral.
Data set [17] has as its system Rattus norvegicus. Briefly: Inhibition of carrageenan-induced paw edema in po dosed Sprague-Dawley rat administered 2 hrs before carrageenan challenge. The class given is functional. A general note: The carrageenan paw model is a standard test of acute inflammation.
Data set [18] can be described thus: Inhibition of secreted phospholipase A2 at 0.5 uM. A digest of the protocol: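 Type II secreted PLA2 activity measured with PAPE (1-palmitoyl-2-arachidonoyl-sn-glycero-3-phosphoethanolamine) liposomes as substrate.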
The nature of data set [19]: Inhibition of cytosolic phospholipase A2alpha at 0.020 uM. In short, it runs like this: (§3)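 Isolated enzyme activity on PAPC (1-palmitoyl-2-arachidonoyl-sn-glycero-3-phosphocholine) liposome substrate.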
Data set [20] concerns Blood. Briefly: Inhibition of TXB2 production in human whole blood at 0.15 uM. It is filed as functional. In short, it runs like this:
as §2

A short description of data set [21]: Plasma concentration in adjuvant-induced arthritis Lewis rat model at 5 mg/kg, po after 4 hrs. It is filed as ADME, organism-based. Details: dose 5 mg/kg, route oral.
The subject of data set [22] is Ovis aries. Briefly: Inhibition of acute hyperresponsiveness in Ascaris Suum antigen-induced reversible airway bronchoconstriction sheep model assessed as reduction in lung resistance at 10 mg/kg, po bid administered and measured after 16 hrs.
Data set [23] has as its system Rattus norvegicus. As to the kind of experiment: Reduction in synovitis damage in Freund's adjuvant-induced arthritis Lewis rat model at 5 mg/kg, po for 11 days. On the set-up: dose 5 mg/kg. It is filed as functional, organism-based. In short, it runs like this:
as §1

Data set [24] relates to MC9. As to the kind of experiment: Inhibition of PGF2apha production in arachidonic acid-stimulated mouse MC9 cells. The class given is functional, cell-based.
The test system of data set [25] is Rattus norvegicus. Briefly: Reduction in synovitis damage in Freund's adjuvant-induced arthritis Lewis rat model at 50 mg/kg, po for 11 days. It is filed as functional, organism-based. Details: dose 50 mg/kg. A digest of the protocol:
as §1

For data set [26], the system named is Rattus norvegicus. As to the kind of experiment: Inhibition of PGE2 production in carrageenan-stimulated orally dosed rat air pouch model after 6 hrs. It is filed as functional. Conditions: po. A digest of the protocol:
(§4)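 Carrageenan was injected into a preformed air pouch 2 h after oral drug. Pouch contents were removed 6 h later and PGE2 was quantified.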

Data set [27] deals with Rattus norvegicus. As to the kind of experiment: Reduction in cartilage damage in Freund's adjuvant-induced arthritis Lewis rat model at 5 mg/kg, po for 11 days. It is filed as functional, organism-based. On the set-up: dose 5 mg/kg. In short, it runs like this:
as §1

Data set [28] addresses T1, Cytosolic phospholipase A2 gamma (Homo sapiens) (UniProt Q9UP65).
T1 sequence (whole entry): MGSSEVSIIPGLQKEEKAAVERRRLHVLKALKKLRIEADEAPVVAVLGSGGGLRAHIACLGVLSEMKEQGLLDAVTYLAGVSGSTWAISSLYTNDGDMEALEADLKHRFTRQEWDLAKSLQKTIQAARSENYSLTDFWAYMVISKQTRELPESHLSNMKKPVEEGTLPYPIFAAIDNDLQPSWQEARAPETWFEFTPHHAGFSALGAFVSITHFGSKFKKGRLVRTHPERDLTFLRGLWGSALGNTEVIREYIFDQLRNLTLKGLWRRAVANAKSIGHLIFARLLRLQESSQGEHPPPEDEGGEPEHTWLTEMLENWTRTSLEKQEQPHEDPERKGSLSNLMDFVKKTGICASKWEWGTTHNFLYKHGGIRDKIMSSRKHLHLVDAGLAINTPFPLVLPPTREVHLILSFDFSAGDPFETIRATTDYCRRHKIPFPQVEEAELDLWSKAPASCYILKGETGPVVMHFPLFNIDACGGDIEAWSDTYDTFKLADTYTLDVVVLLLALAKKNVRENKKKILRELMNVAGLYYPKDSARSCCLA
As to the kind of experiment: Inhibition of cytosolic phospholipase A2gamma at 0.5 uM. In short, it runs like this: as §3

The subject of data set [29] is Blood. Briefly: Inhibition of PAF production in human whole blood at 0.15 uM. It is filed as functional. A digest of the protocol:
as §2

The nature of data set [30]: Plasma concentration in adjuvant-induced arthritis Lewis rat model at 50 mg/kg, po after 4 hrs. The class given is ADME, organism-based. Details: dose 50 mg/kg, route oral.
Data set [31] is described as follows: Plasma concentration in adjuvant-induced arthritis Lewis rat model at 25 mg/kg, po after 16 hrs. The class given is ADME, organism-based. On the set-up: dose 25 mg/kg, route oral.
Data set [32] concerns the target Prostaglandin G/H synthase 2, cyclooxygenase-2 (Homo sapiens) (UniProt P35354). Briefly: Inhibition of COX2-dependent PGE2 production in IL1B stimulated human A549 cells at 0.040 uM.
Data set [33] addresses T2, Cytosolic phospholipase A2 beta (Homo sapiens) (UniProt P0C869).
T2 sequence (whole entry): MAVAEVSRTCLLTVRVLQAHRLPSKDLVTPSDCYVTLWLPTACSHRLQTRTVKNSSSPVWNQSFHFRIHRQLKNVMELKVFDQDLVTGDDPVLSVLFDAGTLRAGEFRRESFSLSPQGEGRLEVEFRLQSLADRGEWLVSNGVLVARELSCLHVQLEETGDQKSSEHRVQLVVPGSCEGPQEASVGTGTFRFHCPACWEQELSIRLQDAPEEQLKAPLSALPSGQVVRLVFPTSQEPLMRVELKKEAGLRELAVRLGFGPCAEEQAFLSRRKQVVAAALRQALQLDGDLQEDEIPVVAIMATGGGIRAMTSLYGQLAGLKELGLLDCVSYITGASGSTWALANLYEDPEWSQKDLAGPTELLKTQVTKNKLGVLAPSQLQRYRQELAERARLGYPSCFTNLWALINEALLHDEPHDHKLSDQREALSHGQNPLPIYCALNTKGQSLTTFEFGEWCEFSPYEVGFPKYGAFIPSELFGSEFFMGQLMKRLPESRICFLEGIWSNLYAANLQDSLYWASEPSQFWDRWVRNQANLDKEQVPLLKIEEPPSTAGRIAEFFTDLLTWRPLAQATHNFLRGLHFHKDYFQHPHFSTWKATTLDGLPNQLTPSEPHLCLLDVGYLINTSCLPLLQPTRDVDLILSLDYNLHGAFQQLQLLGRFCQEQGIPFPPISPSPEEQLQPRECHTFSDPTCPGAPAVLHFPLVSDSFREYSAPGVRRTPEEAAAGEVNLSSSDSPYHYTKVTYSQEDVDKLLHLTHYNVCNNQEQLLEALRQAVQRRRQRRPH
As to the kind of experiment: Inhibition of cytosolic phospholipase A2beta at 0.5 uM. A digest of the protocol: as §3

The nature of data set [34]: Plasma concentration in adjuvant-induced arthritis Lewis rat model at 25 mg/kg, po after 4 hrs. The class given is ADME, organism-based. Details: dose 25 mg/kg, route oral.
In data set [35] the test system is Rattus norvegicus. As to the kind of experiment: Reduction in cartilage damage in Freund's adjuvant-induced arthritis Lewis rat model at 25 mg/kg, po for 11 days. The class given is functional, organism-based. On the set-up: dose 25 mg/kg. A digest of the protocol: as §1
Data set [36] deals with Blood. As to the kind of experiment: Inhibition of TXB2 production in Sprague-Dawley rat whole blood. It is filed as functional, tissue-based. A digest of the protocol:
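Rat whole blood stimulated with calcium ionophore A23187 at 5 µM, with thromboxane B2 measured. Each run gives the mean of triplicate assays, and values come from at least two runs.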

A short description of data set [37]: Plasma concentration in collagen-induced arthritis mouse model at 100 mg/kg, po twice daily after 1.5 hrs. It is filed as ADME, organism-based. Details: dose 100 mg/kg, route oral.
Data set [38] has as its system Rattus norvegicus. As to the kind of experiment: Inhibition of PGE2 production in carrageenan-stimulated rat air pouch model at 5 mg/kg, po after 6 hrs. It is filed as functional. A digest of the protocol:
as §4

A short description of data set [39]: Ratio of AUC in Sprague-Dawley rat at 25 mg/kg, po to IC50 for TXB2 production in Sprague-Dawley rat whole blood. It is filed as functional.

Sequence of Prostaglandin G/H synthase 2, cyclooxygenase-2 (Homo sapiens) (P35354 whole entry, looked up): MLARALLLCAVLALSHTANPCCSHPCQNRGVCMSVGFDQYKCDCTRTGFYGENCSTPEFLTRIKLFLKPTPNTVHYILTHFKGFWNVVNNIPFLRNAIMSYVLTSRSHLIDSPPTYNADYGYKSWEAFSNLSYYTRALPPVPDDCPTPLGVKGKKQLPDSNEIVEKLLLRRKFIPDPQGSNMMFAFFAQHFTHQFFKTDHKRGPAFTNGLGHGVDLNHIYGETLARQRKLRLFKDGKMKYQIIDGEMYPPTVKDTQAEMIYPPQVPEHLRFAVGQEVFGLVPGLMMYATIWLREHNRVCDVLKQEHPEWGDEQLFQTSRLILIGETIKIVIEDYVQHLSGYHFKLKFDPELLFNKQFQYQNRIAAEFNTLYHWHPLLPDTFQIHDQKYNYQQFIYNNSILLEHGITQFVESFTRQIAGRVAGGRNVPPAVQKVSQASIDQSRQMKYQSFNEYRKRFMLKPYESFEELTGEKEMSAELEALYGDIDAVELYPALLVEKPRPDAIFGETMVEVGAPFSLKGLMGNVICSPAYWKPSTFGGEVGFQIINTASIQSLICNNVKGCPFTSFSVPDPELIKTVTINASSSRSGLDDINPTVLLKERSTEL

Regarding `O=C(O)c1ccc(CCCc2c(CCNS(=O)(=O)Cc3ccc(Cl)c(Cl)c3)n(C(c3ccccc3)c3ccccc3)c3ccc(Cl)cc23)cc1` [EFIPLADIB], in data set [1], the bioavailability is 6%. Further, the outcome in data set [2], in data set [6], in data set [22], in data set [23], in [25] and in data set [27] was Active. In addition, the result in data set [35] was Active. Further, the IC50 was under 10 nM in data set [3]; 20 nM in data set [5]; 40 nM in [10]; 20 nM in data set [14]; 900 nM in data set [24]. The concentration at 16 h was determined as 692 ng/mL in data set [4], 34 ng/mL in data set [9] and 166 ng/mL in [31]. Moreover, the Activity in [7] is listed as 50%. For the same molecule, the inhibition at 0.15 µM in data set [8] was found to be 66%; in data set [11], 64%; in data set [13], 78%; in data set [20], 57%; in [29] it was 50%. For the same molecule, the result in data set [12], in data set [18], in [28] and in data set [33] was inactive. For the same molecule, the Cp in data set [15] came to 2315 ng/mL. Moreover, the concentration at 3 h in [16] stood at 7200 ng/mL. Also, the ED50 in data set [17] stood at 35 mg/kg; in [26], 6 mg/kg. Besides, the inhibition in data set [19] is over 90%; in [32], over 95%. Besides, the concentration at 4 h in data set [21] came to 147 ng/mL; in [30], 3600 ng/mL; in data set [34] it was 1130 ng/mL.
For the molecule `O=C(O)c1ccc(OCCc2c(CCNS(=O)(=O)Cc3ccc(Cl)c(Cl)c3)n(C(c3ccccc3)c3ccccc3)c3ccc(Cl)cc23)cc1` [ECOPLADIB], the IC50 in [36] amounted to 160 nM; in data set [10] it was 150 nM. The concentration at 1.5 h in data set [37] was 4080 ng/mL. The inhibition in vivo at 5 mg/kg in data set [38] is under 10%. The Ratio in [39] came to 18 h. The same molecule yielded a Cp in [15] of 531 ng/mL. The ED50 in data set [17] stood at 40 mg/kg; in data set [26], 10 mg/kg.
